Here are results for one molecule from ChEMBL document CHEMBL3763045, “Design, Synthesis, and Pharmacological Evaluation of Novel N-Acylhydrazone Derivatives as Potent Histone Deacetylase 6/8 Dual Inhibitors” (J Med Chem, 2016).

Activity calls are given as the source filed them. The rule behind the calls is not given here.

The target in data set [1] is Histone deacetylase. The experiment in a line: Inhibition of HDAC in rat liver by fluorimetry. A digest of the protocol:
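Rat liver HDAC IC50 from a six-point enzyme assay, three-fold serial dilution starting at 3 µM or 1 µM depending on compound; mean of two experiments ± SD.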

Data set [2] addresses T1, Protein deacetylase HDAC6 (Homo sapiens, UniProt Q9UBN7).
T1 sequence (Q9UBN7 whole entry): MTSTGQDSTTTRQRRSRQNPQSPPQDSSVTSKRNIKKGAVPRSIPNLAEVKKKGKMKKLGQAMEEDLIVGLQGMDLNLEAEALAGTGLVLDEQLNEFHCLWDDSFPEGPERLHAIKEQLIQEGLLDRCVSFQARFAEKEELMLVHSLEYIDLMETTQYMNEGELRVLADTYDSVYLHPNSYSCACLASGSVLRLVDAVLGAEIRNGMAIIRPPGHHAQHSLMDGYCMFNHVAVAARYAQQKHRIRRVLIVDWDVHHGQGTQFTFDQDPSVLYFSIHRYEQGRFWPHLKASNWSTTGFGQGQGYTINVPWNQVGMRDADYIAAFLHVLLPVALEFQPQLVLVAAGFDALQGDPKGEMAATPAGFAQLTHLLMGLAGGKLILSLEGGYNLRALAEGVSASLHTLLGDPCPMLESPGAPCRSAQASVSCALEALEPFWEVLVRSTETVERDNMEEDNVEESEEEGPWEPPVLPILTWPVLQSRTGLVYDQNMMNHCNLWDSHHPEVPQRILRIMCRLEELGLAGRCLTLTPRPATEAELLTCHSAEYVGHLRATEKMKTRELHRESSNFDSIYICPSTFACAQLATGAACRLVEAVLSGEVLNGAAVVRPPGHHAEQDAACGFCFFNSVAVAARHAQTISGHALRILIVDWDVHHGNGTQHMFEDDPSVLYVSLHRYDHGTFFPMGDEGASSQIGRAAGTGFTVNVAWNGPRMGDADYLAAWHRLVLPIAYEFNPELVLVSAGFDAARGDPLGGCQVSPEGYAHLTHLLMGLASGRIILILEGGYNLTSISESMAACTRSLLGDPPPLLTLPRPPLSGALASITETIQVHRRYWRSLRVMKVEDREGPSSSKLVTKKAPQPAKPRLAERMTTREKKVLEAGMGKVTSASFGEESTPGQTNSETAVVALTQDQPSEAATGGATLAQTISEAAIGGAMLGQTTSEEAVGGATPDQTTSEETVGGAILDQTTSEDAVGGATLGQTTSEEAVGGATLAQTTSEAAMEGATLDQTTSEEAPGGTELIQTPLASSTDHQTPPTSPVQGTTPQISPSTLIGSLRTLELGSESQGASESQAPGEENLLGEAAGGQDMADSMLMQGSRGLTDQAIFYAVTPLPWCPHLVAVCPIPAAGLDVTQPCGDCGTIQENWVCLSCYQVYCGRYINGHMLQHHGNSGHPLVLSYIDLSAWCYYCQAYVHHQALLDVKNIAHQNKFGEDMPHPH
The data set can be described thus: Inhibition of recombinant human HDAC6 by fluorimetry.

Data set [3] concerns MCF7. The experiment in a line: Antiproliferative activity against human MCF7 cells assessed as reduction in cell viability at 40 uM after 48 hrs by MTS assay. It counts as functional, cell-based. A digest of the protocol:
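MCF-7 cells exposed at 40 µM for 48 h, viability by MTS; ANOVA with Tukey's post-test against control.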
For orientation: Tetrazolium dyes change colour on reduction, which living cells bring about.

Data set [4] can be described thus: Chemical stability of the compound in acidic buffer assessed as compound recovery at pH 2 after 4 hrs by HPLC-PDA analysis. The settings on record: acidic buffer, pH 2; read-out: Drug recovery. In kind it is physicochemical. In short, it runs like this:
(§1)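 Compounds stirred in pH 7.4 or pH 2 buffer at 37 °C for 240 min; percentage of compound recovered followed over time (30 min and 4 h points). Triplicate runs, values averaged.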

Data set [5] has as its target Histone deacetylase 1 (Homo sapiens, UniProt Q13547). The experiment in a line: Inhibition of recombinant human HDAC1 by fluorimetry.
Data set [6] in a line: Chemical stability of the compound in acidic buffer assessed as compound hydrolysis at pH 2 measured for 240 mins by HPLC-PDA analysis. To be noted: pH 2, 4 h. It counts as physicochemical. A digest of the protocol: as §1
The test system of data set [7] is HepG2. The experiment in a line: Antiproliferative activity against human HepG2 cells assessed as reduction in cell viability after 48 hrs by MTS assay. The settings on record: HepG2, 48 h. In kind it is functional, cell-based.
In data set [8] the test system is HepG2. The experiment in a line: Antiproliferative activity against human HepG2 cells assessed as reduction in cell viability at 40 uM after 48 hrs by MTS assay. It counts as functional, cell-based.
Data set [9] can be described thus: Antiproliferative activity against human HT144 cells assessed as reduction in cell viability after 48 hrs by MTS assay. In kind it is functional, cell-based. To be noted: HT-144, 48 h.
Data set [10] in a line: Aqueous solubility of the compound in buffer at pH 7.4 after 24 hrs by spectrophotometric method. In kind it is physicochemical. In short, it runs like this:
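Water solubility in pH 7.4 buffer, measured spectrophotometrically by the method of Schneider and coworkers.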

Data set [11] concerns the target T2, Protein deacetylase HDAC6 (Homo sapiens) (UniProt Q9UBN7).
T2 sequence (whole entry): T1 sequence (Q9UBN7 whole entry)
The experiment in a line: Inhibition of HDAC6 in human Calu1 cells assessed as induction of tubulin acetylation at 27 to 54 nM after 24 hrs by Western blotting analysis. In kind it is cell-based. To be noted: Calu-1. In short, it runs like this:
(§2)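 Calu-1 and A549 cells treated 24 h, acetylated tubulin detected by western blot with GAPDH as loading control. DMSO vehicle control; one representative of three independent experiments.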

The target of data set [12] is Histone deacetylase 2 (Homo sapiens, UniProt Q92769). The data set can be described thus: Inhibition of recombinant human HDAC2 by fluorimetry.
A short description of data set [13]: Lipophilicity, logD of the compound at pH 7.4 after 4 hrs. In kind it is physicochemical. The settings on record: buffer.
Data set [14] deals with Histone deacetylase (Rattus norvegicus) (UniProt Q6P6W3+Q99P99+Q99P96+Q4QQW4+Q99P97+Q5RJZ2+B1WBY8). The experiment in a line: Inhibition of HDAC in rat liver at 1 uM by fluorimetry. A digest of the protocol: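 Rat liver HDAC preparation, non-selective enzyme assay, test compounds at 1 µM; % inhibition is the mean of two experiments.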
Data set [15] can be described thus: Ionization constant, pKa of the compound in buffer measured over 3 hrs by UV spectrometry. It counts as physicochemical.
In data set [16] the test system is HT-144. The data set can be described thus: Antiproliferative activity against human HT144 cells assessed as reduction in cell viability at 40 uM after 48 hrs by MTS assay. In kind it is functional, cell-based.
Data set [17] in a line: Chemical stability of compound in phosphate dibasic buffer assessed as compound degradation at pH 7.4 by HPLC-PDA analysis. It counts as physicochemical. The settings on record: read-out: Drug degradation. A digest of the protocol: as §1
Data set [18] deals with Calu-1. The data set can be described thus: Inhibition of cell migration in human Calu1 cells at 27 and 54 nM after 48 hrs by scratch test. In kind it is functional, cell-based. In short, it runs like this: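 Calu-1 migration by scratch test after 48 h treatment. DMSO vehicle control; one representative of three independent experiments.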
Data set [19] addresses T3, Histone deacetylase 8 (Homo sapiens, UniProt Q9BY41).
T3 sequence (Q9BY41 whole entry): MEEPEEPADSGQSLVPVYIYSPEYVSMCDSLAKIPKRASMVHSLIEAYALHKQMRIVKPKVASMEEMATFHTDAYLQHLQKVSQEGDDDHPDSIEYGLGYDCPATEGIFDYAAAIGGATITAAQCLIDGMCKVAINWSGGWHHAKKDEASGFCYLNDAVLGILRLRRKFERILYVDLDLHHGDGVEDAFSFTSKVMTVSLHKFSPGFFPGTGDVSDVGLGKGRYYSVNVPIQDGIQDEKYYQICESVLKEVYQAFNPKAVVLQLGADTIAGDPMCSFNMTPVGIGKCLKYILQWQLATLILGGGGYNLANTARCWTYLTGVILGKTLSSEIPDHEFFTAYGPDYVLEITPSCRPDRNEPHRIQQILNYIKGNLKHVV
The experiment in a line: Inhibition of recombinant human HDAC8 by fluorimetry.

In data set [20] the target is T2, Protein deacetylase HDAC6 (Homo sapiens). The experiment in a line: Inhibition of HDAC6 in human A549 cells assessed as induction of tubulin acetylation at 27 to 54 nM after 24 hrs by Western blotting analysis. It counts as cell-based. A digest of the protocol:
as §2

Chain of Histone deacetylase 2 (Q92769 whole entry): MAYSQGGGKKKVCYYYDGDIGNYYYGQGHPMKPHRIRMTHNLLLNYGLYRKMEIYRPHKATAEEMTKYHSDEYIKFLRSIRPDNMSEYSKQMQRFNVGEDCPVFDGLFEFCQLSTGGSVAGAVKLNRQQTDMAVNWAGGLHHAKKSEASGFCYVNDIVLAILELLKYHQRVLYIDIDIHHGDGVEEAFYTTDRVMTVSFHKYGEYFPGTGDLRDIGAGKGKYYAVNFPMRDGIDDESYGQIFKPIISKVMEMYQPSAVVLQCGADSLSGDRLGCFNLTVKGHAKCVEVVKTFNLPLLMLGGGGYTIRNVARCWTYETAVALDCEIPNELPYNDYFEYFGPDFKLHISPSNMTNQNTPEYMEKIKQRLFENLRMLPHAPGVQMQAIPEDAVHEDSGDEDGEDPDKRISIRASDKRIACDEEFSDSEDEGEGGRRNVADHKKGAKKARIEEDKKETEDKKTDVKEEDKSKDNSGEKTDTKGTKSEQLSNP
Chain of Histone deacetylase 1 (Q13547 whole entry): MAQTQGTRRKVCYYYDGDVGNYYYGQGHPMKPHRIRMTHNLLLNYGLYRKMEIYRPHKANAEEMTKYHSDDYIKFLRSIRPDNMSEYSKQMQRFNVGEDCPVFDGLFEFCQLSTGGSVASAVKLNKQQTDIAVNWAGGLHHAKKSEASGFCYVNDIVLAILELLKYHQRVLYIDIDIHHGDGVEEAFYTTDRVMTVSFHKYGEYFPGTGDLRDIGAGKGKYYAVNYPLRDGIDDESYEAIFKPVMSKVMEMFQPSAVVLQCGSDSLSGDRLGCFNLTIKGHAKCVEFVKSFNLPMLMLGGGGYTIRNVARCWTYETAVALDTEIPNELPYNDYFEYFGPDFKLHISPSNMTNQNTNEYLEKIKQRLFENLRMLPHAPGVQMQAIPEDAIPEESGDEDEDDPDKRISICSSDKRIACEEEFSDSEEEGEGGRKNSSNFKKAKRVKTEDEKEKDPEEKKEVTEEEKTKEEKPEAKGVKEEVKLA

For orientation: IC50 means the concentration that gives 50% inhibition. For orientation: solubility means the dissolved amount per volume that the medium holds. Lower therefore signals little dissolved substance. The term inhibition denotes the relative decrease from the control value, in per cent. By logD is commonly meant lipophilicity at a set pH, counting ionised and neutral species. Low values mean lower lipophilicity, high ones higher lipophilicity. Broadly, the pKa is the pH at which an ionisable group is half protonated. Read a high pKa as a weaker acid or stronger base. In the case of `CN(/N=C/c1ccc(C(=O)NO)cc1)C(=O)c1ccc(N(C)C)cc1`, the IC50 in data set [1] was 0.018 µM; in [2], 0.027 µM; in [5] it was above 3 µM; in data set [7], 24.1 µM; in [9], 36.1 µM; in data set [12], above 3 µM. For the same molecule, in data set [19], the IC50 came out at 0.13 µM. Further, the outcome in data set [3], in data set [8] and in data set [16] was Active. Also, the remaining at 4 h in data set [4] was found to be 70%. Moreover, the Stability result in data set [6] is reported as “Unstable”. The solubility at 24 h in [10] was above 64 µM. Also, the inhibition result in data set [11], in data set [18] and in data set [20] was “Active” each time. In [13], the logD at 4 h turned out to be 0.98. This molecule also gave an inhibition in data set [14] of 90.4%. In addition, the pKa at 3 h in [15] came out at 8.1. For the same molecule, the degraded in data set [17] is above 15%.
